From ChEMBL document CHEMBL5154717, “Identification of thiophene-benzenesulfonamide derivatives for the treatment of multidrug-resistant tuberculosis” (Eur J Med Chem, 2022)
Values after ≈ are worked out from the molar mass of the structure shown.

How the values were obtained:
[1] = system: Mycobacterium tuberculosis; assay: Antimycobacterial activity against Mycobacterium tuberculosis H37Rv measured by MABA assay; assay type: functional
Summary of the method: (§1)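 Microplate Alamar Blue assay against replicating M. tuberculosis H37Rv or clinical isolates. MIC is the lowest concentration giving ≥90% reduction in fluorescence relative to the mean of replicate bacterium-only controls.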

[2] = Cytotoxicity against African green monkey Vero cells measured by MTT assay; assay type: toxicity, cell-based; settings: African green monkey (Chlorocebus sabaeus)
Summary of the method: (§2)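 Vero, HepG2 and mouse J774A.1 cells grown in RPMI 1640 with 10% FBS. MTT read-out in 96-well format.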

[3] = Selectivity index, Ratio of IC50 for Vero cells over MIC for Mycobacterium tuberculosis H37Rv; assay type: toxicity; settings: monkey
[4] = system: Mycobacterium tuberculosis; assay: Antimycobacterial activity against Mycobacterium tuberculosis 13946 clinical isolate measured by MABA assay; assay type: functional; summary of the method: as §1
[5] = system: Mycobacterium tuberculosis; assay: Antimycobacterial activity against Mycobacterium tuberculosis 14862 clinical isolate measured by MABA assay; assay type: functional; summary of the method: as §1
[6] = target: Voltage-gated inwardly rectifying potassium channel KCNH2 (Homo sapiens, UniProt Q12809); assay: Inhibition of hERG; assay type: toxicity
Chain of Voltage-gated inwardly rectifying potassium channel KCNH2 (Q12809 whole entry): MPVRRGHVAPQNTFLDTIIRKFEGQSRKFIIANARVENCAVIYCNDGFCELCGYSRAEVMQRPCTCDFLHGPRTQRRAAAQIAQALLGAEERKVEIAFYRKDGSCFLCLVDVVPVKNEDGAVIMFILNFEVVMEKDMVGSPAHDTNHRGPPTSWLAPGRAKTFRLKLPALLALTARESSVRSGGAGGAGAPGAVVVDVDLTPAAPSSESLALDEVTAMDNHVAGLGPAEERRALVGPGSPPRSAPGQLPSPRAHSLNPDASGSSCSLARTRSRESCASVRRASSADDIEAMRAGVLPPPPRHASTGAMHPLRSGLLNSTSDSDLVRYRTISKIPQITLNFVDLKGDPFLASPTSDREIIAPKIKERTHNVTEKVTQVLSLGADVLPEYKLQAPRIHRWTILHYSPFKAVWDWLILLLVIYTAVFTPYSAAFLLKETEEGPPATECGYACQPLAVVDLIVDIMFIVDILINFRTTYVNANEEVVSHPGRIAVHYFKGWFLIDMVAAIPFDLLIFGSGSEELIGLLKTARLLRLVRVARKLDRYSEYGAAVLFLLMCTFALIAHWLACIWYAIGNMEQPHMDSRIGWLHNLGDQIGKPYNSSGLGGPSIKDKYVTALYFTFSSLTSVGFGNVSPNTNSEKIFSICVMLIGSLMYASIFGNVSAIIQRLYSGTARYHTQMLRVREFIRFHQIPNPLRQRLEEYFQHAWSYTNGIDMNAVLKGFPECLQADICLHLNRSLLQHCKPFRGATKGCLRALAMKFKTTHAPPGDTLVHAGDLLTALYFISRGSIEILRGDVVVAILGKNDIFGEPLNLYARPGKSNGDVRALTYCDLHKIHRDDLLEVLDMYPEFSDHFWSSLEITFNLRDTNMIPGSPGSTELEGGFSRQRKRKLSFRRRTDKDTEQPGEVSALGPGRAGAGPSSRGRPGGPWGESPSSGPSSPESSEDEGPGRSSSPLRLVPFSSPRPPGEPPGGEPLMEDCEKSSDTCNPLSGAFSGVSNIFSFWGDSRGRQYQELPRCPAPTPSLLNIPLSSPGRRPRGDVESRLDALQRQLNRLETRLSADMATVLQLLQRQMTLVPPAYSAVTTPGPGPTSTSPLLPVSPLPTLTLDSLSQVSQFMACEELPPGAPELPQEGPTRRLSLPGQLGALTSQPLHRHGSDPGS
Summary of the method: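 Electrophysiological recording of hERG current at 30, 10, 3.0, 1.0 and 0.3 µM, run in duplicate for IC50.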

[7] = Metabolic stability in mouse hepatocytes assessed as compound remaining at 1 uM measured by LC-MS/MS analysis; assay type: ADME, cell-based, Hepatocyte; settings: read-out: Stability
Summary of the method: (§3)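 Compound at 1 µM with hepatocytes at 1 million cells/mL final; human hepatocytes are mixed donor, mouse are male. Incubated at 37 °C in CO2 at ~100 rpm. Sampled at 0, 15, 30, 60, 90 and 120 min, quenched in ice-cold ACN/MeOH with internal standard. Parent remaining measured by LC-MS/MS.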

[8] = Metabolic stability in mouse hepatocytes assessed as half-life at 1 uM measured by LC-MS/MS analysis; assay type: ADME, cell-based, Hepatocyte; summary of the method: as §3
[9] = Metabolic stability in human hepatocytes assessed as compound remaining at 1 uM measured by LC-MS/MS analysis; assay type: ADME, cell-based, Hepatocyte; settings: read-out: Stability; summary of the method: as §3
[10] = Metabolic stability in human hepatocytes assessed as half-life at 1 uM measured by LC-MS/MS analysis; assay type: ADME, cell-based, Hepatocyte; summary of the method: as §3
[11] = Cytotoxicity against human HepG2 cells measured by MTT assay; assay type: toxicity, cell-based; summary of the method: as §2
[12] = Cytotoxicity against mouse J774.A1 cells measured by MTT assay; assay type: toxicity, cell-based; summary of the method: as §2

SMILES	MIC [1]	IC50 [2]	selectivity ratio [3]	further results
O=C(Nc1sccc1C(=O)Nc1ccccn1)c1ccc(S(=O)(=O)N2CCCCC2)cc1	29.6 µg/mL (≈ 62.9 µM)			
COC(=O)NC(=O)c1ccsc1NC(=O)c1ccc(S(=O)(=O)NC2CCCCC2)cc1	0.92 µg/mL (≈ 1.98 µM)	> 64 µg/mL	> 70	
CCOC(=O)NC(=O)c1ccsc1NC(=O)c1ccc(S(=O)(=O)Nc2ccc(C)cc2)cc1	3.56 µg/mL (≈ 7.3 µM)			
CCCCNS(=O)(=O)c1ccc(C(=O)Nc2sccc2C(=O)NC(=O)OC)cc1	0.28 µg/mL (≈ 0.637 µM)	29.5 µg/mL (≈ 67.1 µM)	105	
CCOC(=O)NC(=O)c1ccsc1NC(=O)c1ccc(S(=O)(=O)Nc2ccc(Br)cc2)cc1	2.79 µg/mL (≈ 5.05 µM)			
COC(=O)NC(=O)c1ccsc1NC(=O)c1ccc(S(=O)(=O)N2CCC(=O)CC2)cc1	3.52 µg/mL (≈ 7.56 µM)			
O=C(NC(=O)c1ccsc1NC(=O)c1ccc(S(=O)(=O)N2CCCCC2)cc1)OCC(F)(F)F	29.7 µg/mL (≈ 57.2 µM)			
CCOC(=O)NC(=O)c1ccsc1NC(=O)c1ccc(S(=O)(=O)Nc2ccc(F)cc2)cc1	0.98 µg/mL (≈ 1.99 µM)	20.5 µg/mL (≈ 41.8 µM)	21	
COC(=O)NC(=O)c1ccsc1NC(=O)c1ccc(S(=O)(=O)N2CCCC2)cc1	0.1 µg/mL (≈ 0.229 µM)	39.4 µg/mL (≈ 90.2 µM)	395	
COC(=O)NC(=O)c1ccsc1NC(=O)c1ccc(S(=O)(=O)N(C)C)cc1	1.19 µg/mL (≈ 2.89 µM)	16.2 µg/mL (≈ 39.3 µM)	14	
COC(=O)NC(=O)c1ccsc1NC(=O)c1ccc(S(=O)(=O)N2CCC2)cc1	0.13 µg/mL (≈ 0.307 µM)	17.5 µg/mL (≈ 41.3 µM)	134	
COC(=O)NC(=O)c1ccsc1NC(=O)c1ccc(S(=O)(=O)N2CCC(C)CC2)cc1	0.23 µg/mL (≈ 0.494 µM)	9.13 µg/mL (≈ 19.6 µM)	40	
CCOC(=O)NC(=O)c1ccsc1NC(=O)c1ccc(S(=O)(=O)Nc2nccs2)cc1	7.64 µg/mL (≈ 15.9 µM)			
CCOC(=O)NC(=O)c1ccsc1NC(=O)c1ccc(S(=O)(=O)Nc2cccc(F)c2)cc1	1.14 µg/mL (≈ 2.32 µM)			
C[C@H]1COc2c(N3CCN(C)CC3)c(F)cc3c(=O)c(C(=O)O)cn1c23.C[C@H]1COc2c(N3CCN(C)CC3)c(F)cc3c(=O)c(C(=O)O)cn1c23.O [LEVOFLOXACIN]	0.33 µg/mL			MIC [4]: 1.94 µg/mL; MIC [5]: 1.87 µg/mL
CCCOC(=O)NC(=O)c1ccsc1NC(=O)c1ccc(S(=O)(=O)N2CCCCC2)cc1	0.051 µg/mL (≈ 0.106 µM)	56.6 µg/mL (≈ 118 µM)	1110	
CCOC(=O)NC(=O)c1ccsc1NC(=O)c1ccc(S(=O)(=O)N2CCC(OC)CC2)cc1	0.03 µg/mL (≈ 0.0605 µM)	21 µg/mL (≈ 42.4 µM)	701	
CCCOC(=O)NC(=O)c1ccsc1NC(=O)c1ccc(S(=O)(=O)N2CCOCC2)cc1	2.45 µg/mL (≈ 5.09 µM)			
Cc1ccnc(NC(=O)c2ccsc2NC(=O)c2ccc(S(=O)(=O)N3CCOCC3)cc2)n1	0.87 µg/mL (≈ 1.78 µM)	42.7 µg/mL (≈ 87.6 µM)	49	

SMILES	MIC [1]	IC50 [2]	selectivity ratio [3]	further results
COC(=O)NC(=O)c1ccsc1NC(=O)c1ccc(S(=O)(=O)N2CCC(c3ccccc3)CC2)cc1	> 32 µg/mL			
CCOC(=O)NC(=O)c1ccsc1NC(=O)c1ccc(S(=O)(=O)Nc2ccc([N+](=O)[O-])cc2)cc1	3.61 µg/mL (≈ 6.96 µM)			
Cc1ccnc(NC(=O)c2ccsc2NC(=O)c2ccc(S(=O)(=O)N3CCCCC3)cc2)n1	0.24 µg/mL (≈ 0.494 µM)	32.8 µg/mL (≈ 67.5 µM)	137	IC50 [6]: 1.7 µM; remaining at 1 µM [7]: 7.3%; half-life at 1 µM [8]: 7.9 min; remaining at 1 µM [9]: 41.2%; half-life at 1 µM [10]: 23.4 min
CCOC(=O)NC(=O)c1ccsc1NC(=O)c1ccc(S(=O)(=O)Nc2ccccc2)cc1	0.7 µg/mL (≈ 1.48 µM)	14.5 µg/mL (≈ 30.6 µM)	21	
CN[C@@H]1[C@H](O[C@H]2[C@H](O[C@H]3[C@H](O)[C@@H](O)[C@H](N=C(N)N)[C@@H](O)[C@@H]3N=C(N)N)O[C@@H](C)[C@]2(O)C=O)O[C@@H](CO)[C@H](O)[C@H]1O [STREPTOMYCIN]	0.49 µg/mL (≈ 0.843 µM)			MIC [4]: > 2 µg/mL; MIC [5]: > 2 µg/mL
CCN(C)S(=O)(=O)c1ccc(C(=O)Nc2sccc2C(=O)NC(=O)OC)cc1	0.49 µg/mL (≈ 1.15 µM)	10.4 µg/mL (≈ 24.5 µM)	21	
CCOC(=O)NC(=O)c1ccsc1NC(=O)c1ccc(S(=O)(=O)N2CCC2)cc1	0.049 µg/mL (≈ 0.112 µM)	> 64 µg/mL	> 1310	MIC [4]: 0.06 µg/mL (≈ 0.137 µM); MIC [5]: 0.062 µg/mL (≈ 0.142 µM)
O=C(NC(=O)c1ccsc1NC(=O)c1ccc(S(=O)(=O)N2CCOCC2)cc1)OCC(F)(F)F	30.4 µg/mL (≈ 58.4 µM)			
CCOC(=O)NC(=O)c1ccsc1NC(=O)c1ccc(S(=O)(=O)Nc2ccc(OC)cc2)cc1	3.64 µg/mL (≈ 7.23 µM)			
CCOC(=O)NC(=O)c1ccsc1NC(=O)c1ccc(S(=O)(=O)N2CCCCCC2)cc1	0.024 µg/mL (≈ 0.05 µM)	3.42 µg/mL (≈ 7.13 µM)	143	
CCOC(=O)NC(=O)c1ccsc1NC(=O)c1ccc(S(=O)(=O)Nc2ccccn2)cc1	1.55 µg/mL (≈ 3.27 µM)			
COC(=O)NC(=O)c1ccsc1NC(=O)c1ccc(S(=O)(=O)NC23CC4CC(CC(C4)C2)C3)cc1	1.96 µg/mL (≈ 3.79 µM)			
COC(=O)NC(=O)c1ccsc1NC(=O)c1ccc(S(=O)(=O)N2CCC(OC)CC2)cc1	0.03 µg/mL (≈ 0.0623 µM)	18 µg/mL (≈ 37.4 µM)	601	IC50 [11]: 46.1 µg/mL (≈ 95.7 µM); IC50 [6]: 8.9 µM; MIC [4]: 0.25 µg/mL (≈ 0.519 µM); MIC [5]: 0.44 µg/mL (≈ 0.914 µM); IC50 [12]: 54.9 µg/mL (≈ 114 µM)
CCOC(=O)NC(=O)c1ccsc1NC(=O)c1ccc(S(=O)(=O)Nc2ccc(OC(F)(F)F)cc2)cc1	26.3 µg/mL (≈ 47.2 µM)			
COC(=O)NC(=O)c1ccsc1NC(=O)c1ccc(S(=O)(=O)N2CCC(O)CC2)cc1	3.67 µg/mL (≈ 7.85 µM)			
COC(=O)NC(=O)c1ccsc1NC(=O)c1ccc(C(=O)N2CCCCC2)cc1	0.19 µg/mL (≈ 0.457 µM)	> 64 µg/mL	> 337	
CC(C)OC(=O)NC(=O)c1ccsc1NC(=O)c1ccc(S(=O)(=O)N2CCOCC2)cc1	0.45 µg/mL (≈ 0.934 µM)	13.1 µg/mL (≈ 27.3 µM)	29	
COC(=O)NC(=O)c1ccsc1NC(=O)c1ccc(S(=O)(=O)N2CCCCCC2)cc1	0.22 µg/mL (≈ 0.473 µM)	9.13 µg/mL (≈ 19.6 µM)	42	
